Reference: ChEMBL document CHEMBL1121628, “Synthesis of isomeric thienobenzothiazines and their effect on dopamine metabolism in rat brain” (1980)

What was measured:
Format in all cases: functional
Rattus norvegicus [1] = organism: Rattus norvegicus; assay: Effective dose causing a homovanillic acid (HVA) concentration three fold the control level in rat striatum
In short: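 Male albino Wistar rats (180-250 g) received drug i.p. in 0.9% NaCl with a little ascorbic acid, made fresh and kept from light. Controls got saline-ascorbic acid. Rats were decapitated 2 h later and the corpus striatum dissected. HVA was read fluorometrically as the mean of left and right striata. Four to six doses, 3-6 rats each; threefold-HVA dose taken from log dose-response curves.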

Rattus norvegicus [2] = assay: Tested for neuroleptic activity by measuring the increase in homovanillic acid (HVA) level in rat corpus striatum at dosage of 10 umol/kg
In short: (§1)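 Wistar male rats (180-250 g) were dosed i.p. at the stated level in fresh, light-protected 0.9% NaCl with a little ascorbic acid; controls received saline-ascorbic acid. They were decapitated at 2 h and the corpus striatum removed. HVA was assayed by a semiautomatic fluorometric method, averaging both striata, with 3-6 rats per dose. Values are expressed as % of control HVA.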

Rattus norvegicus [3] = assay: Tested for neuroleptic activity by measuring the increase in homovanillic acid (HVA) level in rat corpus striatum at dosage of 20 umol/kg; in short: as §1
Rattus norvegicus [4] = assay: Tested for neuroleptic activity by measuring the increase in homovanillic acid (HVA) level in rat tuberculum olfactorium at dosage of 10 umol/kg
In short: (§2)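 Freshly made in 0.9% NaCl with a little ascorbic acid and kept from light, given ip to male Wistar rats (180-250 g); controls got saline-ascorbic acid. Rats decapitated 2 h post-dose and the brain region dissected. HVA was measured by a semiautomatic fluorometric method and expressed as % of control levels. 3-6 rats per dose.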

Rattus norvegicus [5] = assay: Tested for neuroleptic activity by measuring the increase in homovanillic acid (HVA) level in rat nucleus accumbens at dosage of 30 umol/kg
Rattus norvegicus [6] = assay: Tested for neuroleptic activity by measuring the increase in homovanillic acid (HVA) level in rat corpus striatum at dosage of 30 umol/kg; in short: as §1
Rattus norvegicus [7] = assay: Tested for neuroleptic activity by measuring the increase in homovanillic acid (HVA) level in rat tuberculum olfactorium at dosage of 50 umol/kg; in short: as §2
Rattus norvegicus [8] = assay: Tested for neuroleptic activity by measuring the increase in homovanillic acid (HVA) level in rat nucleus accumbens at dosage of 10 umol/kg
Rattus norvegicus [9] = assay: Tested for neuroleptic activity by measuring the increase in homovanillic acid (HVA) level in rat tuberculum olfactorium at dosage of 30 umol/kg; in short: as §2
Rattus norvegicus [10] = assay: Tested for neuroleptic activity by measuring the increase in homovanillic acid (HVA) level in rat corpus striatum at dosage of 50 umol/kg; in short: as §1
Rattus norvegicus [11] = assay: Tested for neuroleptic activity by measuring the increase in homovanillic acid (HVA) level in rat tuberculum olfactorium at dosage of 20 umol/kg; in short: as §2
Rattus norvegicus [12] = assay: Tested for neuroleptic activity by measuring the increase in homovanillic acid (HVA) level in rat nucleus accumbens at dosage of 50 umol/kg
Rattus norvegicus [13] = assay: Tested for neuroleptic activity by measuring the increase in homovanillic acid (HVA) level in rat nucleus accumbens at dosage of 20 umol/kg
Rattus norvegicus [14] = assay: Tested for neuroleptic activity by measuring the increase in homovanillic acid (HVA) level in rat tuberculum olfactorium at dosage of 5 umol/kg; in short: as §2
Rattus norvegicus [15] = assay: Tested for neuroleptic activity by measuring the increase in homovanillic acid (HVA) level in rat nucleus accumbens at dosage of 5 umol/kg
Rattus norvegicus [16] = assay: Tested for neuroleptic activity by measuring the increase in homovanillic acid (HVA) level in rat corpus striatum at dosage of 15 umol/kg; in short: as §1
Rattus norvegicus [17] = assay: Tested for neuroleptic activity by measuring the increase in homovanillic acid (HVA) level in rat corpus striatum at dosage of 25 umol/kg; in short: as §1
Rattus norvegicus [18] = assay: Tested for neuroleptic activity by measuring the increase in homovanillic acid (HVA) level in rat tuberculum olfactorium at dosage of 25 umol/kg; in short: as §2
Rattus norvegicus [19] = assay: Tested for neuroleptic activity by measuring the increase in homovanillic acid (HVA) level in rat nucleus accumbens at dosage of 15 umol/kg; in short: as §2
Rattus norvegicus [20] = assay: Tested for neuroleptic activity by measuring the increase in homovanillic acid (HVA) level in rat corpus striatum at dosage of 5 umol/kg; in short: as §1
Rattus norvegicus [21] = assay: Tested for neuroleptic activity by measuring the increase in homovanillic acid (HVA) level in rat nucleus accumbens at dosage of 25 umol/kg
Rattus norvegicus [22] = assay: Tested for neuroleptic activity by measuring the increase in homovanillic acid (HVA) level in rat tuberculum olfactorium at dosage of 15 umol/kg; in short: as §2
Rattus norvegicus [23] = assay: Tested for neuroleptic activity by measuring the increase in homovanillic acid (HVA) level in rat tuberculum olfactorium at dosage of 75 umol/kg; in short: as §2
Rattus norvegicus [24] = assay: Tested for neuroleptic activity by measuring the increase in homovanillic acid (HVA) level in rat corpus striatum at dosage of 75 umol/kg; in short: as §1
Rattus norvegicus [25] = assay: Tested for neuroleptic activity by measuring the increase in homovanillic acid (HVA) level in rat nucleus accumbens at dosage of 75 umol/kg

In the case of `CN(C)CCCN1c2cc(Cl)ccc2Sc2ccsc21`, the ED300 (Rattus norvegicus [1]) is reported as 350 µM/kg.
In the case of `CN(C)CCCN1c2cc(C(F)(F)F)ccc2Sc2sccc21`, the HVA control (Rattus norvegicus [2]) is reported as 320%, the HVA control (Rattus norvegicus [3]) is reported as 410% and the HVA control (Rattus norvegicus [4]) is reported as 180%. For the same compound, the HVA control (Rattus norvegicus [5]) was 360%, the HVA control (Rattus norvegicus [6]) was 430% and the HVA control (Rattus norvegicus [7]) was 300%. The HVA control (Rattus norvegicus [8]) was 250%, the ED300 (Rattus norvegicus [1]) was 6.1 µM/kg and the HVA control (Rattus norvegicus [9]) was 280%. The HVA control (Rattus norvegicus [10]) was 510%, the HVA control (Rattus norvegicus [11]) was 240% and the HVA control (Rattus norvegicus [12]) was 510%. The HVA control (Rattus norvegicus [13]) was 350%.
For `CN(C)CCCN1c2ccccc2Sc2cscc21`, the ED300 (Rattus norvegicus [1]) was 460 µM/kg.
`CN(C)CCCN1c2cscc2Sc2ccc(C(F)(F)F)cc21` showed an HVA control (Rattus norvegicus [14]) of 100%, an HVA control (Rattus norvegicus [15]) of 125% and an HVA control (Rattus norvegicus [16]) of 340%. It also gave an HVA control (Rattus norvegicus [17]) of 445%, an HVA control (Rattus norvegicus [18]) of 270% and an HVA control (Rattus norvegicus [2]) of 310%. The HVA control (Rattus norvegicus [4]) was 160%, the HVA control (Rattus norvegicus [19]) was 260% and the HVA control (Rattus norvegicus [20]) was 140%. It also gave an HVA control (Rattus norvegicus [8]) of 185%, an ED300 (Rattus norvegicus [1]) of 9.2 µM/kg and an HVA control (Rattus norvegicus [21]) of 390%. The HVA control (Rattus norvegicus [22]) was 210%.
With `CN(C)CCCN1c2cscc2Sc2ccc(Cl)cc21` the ED300 (Rattus norvegicus [1]) was 19.2 µM/kg.
In the case of `CN(C)CCCN1c2cc(C(F)(F)F)ccc2Sc2ccsc21`, the HVA control (Rattus norvegicus [16]) is reported as 130%, the HVA control (Rattus norvegicus [23]) is reported as 200% and the HVA control (Rattus norvegicus [19]) is reported as 100%. The HVA control (Rattus norvegicus [24]) was 440%, the HVA control (Rattus norvegicus [25]) was 375% and the HVA control (Rattus norvegicus [7]) was 150%. It also gave an ED300 (Rattus norvegicus [1]) of 30.1 µM/kg, an HVA control (Rattus norvegicus [10]) of 310% and an HVA control (Rattus norvegicus [12]) of 180%.
For `CN(C)CCCN1c2ccccc2Sc2sccc21`, the ED300 (Rattus norvegicus [1]) was 480 µM/kg.
`CN(C)CCCN1c2cc(Cl)ccc2Sc2sccc21` gave an ED300 (Rattus norvegicus [1]) of 36 µM/kg.
`Cl.OCCN1CCN(CCCN2c3ccccc3Sc3sccc32)CC1` gave an ED300 (Rattus norvegicus [1]) of 18.9 µM/kg.
With `Cl.OCCN1CCN(CCCN2c3cc(Cl)ccc3Sc3sccc32)CC1` the ED300 (Rattus norvegicus [1]) was 3.27 µM/kg.
`Cl.OCCN1CCN(CCCN2c3cc(C(F)(F)F)ccc3Sc3ccsc32)CC1` showed an ED300 (Rattus norvegicus [1]) of 4 µM/kg.
Compound `Cl.OCCN1CCN(CCCN2c3cc(C(F)(F)F)ccc3Sc3sccc32)CC1` has an ED300 (Rattus norvegicus [1]) of 0.75 µM/kg.
In the case of `Cl.OCCN1CCN(CCCN2c3cscc3Sc3ccc(C(F)(F)F)cc32)CC1`, the ED300 (Rattus norvegicus [1]) is reported as 0.54 µM/kg.
Work on `Cl.OCCN1CCN(CCCN2c3cc(Cl)ccc3Sc3ccsc32)CC1` yielded an ED300 (Rattus norvegicus [1]) of 20.5 µM/kg.
`Cl.OCCN1CCN(CCCN2c3cscc3Sc3ccc(Cl)cc32)CC1` was tested, and the ED300 (Rattus norvegicus [1]) was 1.5 µM/kg.
In the case of `Cl.OCCN1CCN(CCCN2c3ccccc3Sc3cscc32)CC1`, the ED300 (Rattus norvegicus [1]) is reported as 13.7 µM/kg.
